# Reference: ChEMBL document CHEMBL1212935 (J Med Chem, 2010)
# Active and inactive are the calls of the source. The calls are words filed in the database; no cut-off is given here.
# Key:
# [1] = biological target: Cannabinoid receptor 1 (Homo sapiens, UniProt P21554); assay: biochemical; type: cell-based, HEK293
# [2] = biological target: T1, Cannabinoid receptor 2 (Homo sapiens, UniProt P34972); assay: Displacement of [3H]CP-55940 from human CB2 receptor expressed in HEK cells; type: cell-based, HEK293
# T1 sequence (P34972 whole entry): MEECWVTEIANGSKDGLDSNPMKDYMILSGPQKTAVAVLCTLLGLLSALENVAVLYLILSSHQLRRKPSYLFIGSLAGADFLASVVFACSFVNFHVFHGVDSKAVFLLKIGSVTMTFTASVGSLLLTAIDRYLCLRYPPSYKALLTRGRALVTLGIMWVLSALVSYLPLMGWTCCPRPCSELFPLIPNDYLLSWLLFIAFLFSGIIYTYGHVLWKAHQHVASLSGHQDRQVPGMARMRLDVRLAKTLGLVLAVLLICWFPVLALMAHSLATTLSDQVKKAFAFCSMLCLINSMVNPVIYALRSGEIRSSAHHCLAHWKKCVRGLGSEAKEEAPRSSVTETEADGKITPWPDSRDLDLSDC
# [3] = species on record: Homo sapiens; assay: Selectivity ratio of Ki for human CB1 receptor to Ki for human CB2 receptor
# [4] = system: Mus musculus; assay: Antinociceptive activity in mouse hind paw assessed as inhibition of formalin-induced nociceptive behavior at 1 mg/kg, ip administered 15 mins prior to formalin challenge; type: functional, organism-based; design: dose 1 mg/kg
# In short: (§1)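 Mice received ip compound in 20% DMSO in 0.9% NaCl, groups of 8-10, one treatment per animal. Formalin (1.25% in saline, 30 μL) was injected into the dorsal hind paw 15 min later. A blinded observer timed lifting, favoring, licking, shaking and flinching over 0-10 min (early phase) and 20-60 min (late phase). Mean ± SEM; ANOVA with Dunnett's test.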
# [5] = system: Mus musculus; assay: Antinociceptive activity in mouse hind paw assessed as inhibition of formalin-induced nociceptive behavior at 1 to 3 mg/kg, ip administered 15 mins prior to formalin challenge; type: functional, organism-based
# In short: as §1
# [6] = system: Mus musculus; assay: Antinociceptive activity in mouse hind paw assessed as inhibition of formalin-induced nociceptive behavior at 1 to 3 mg/kg, ip administered 15 mins prior to formalin challenge in presence of CB2 selective agonist JWH133; type: functional, organism-based
# In short: as §1
# [7] = system: Mus musculus; assay: Antinociceptive activity in mouse hind paw assessed as inhibition of formalin-induced nociceptive behavior at 3 mg/kg, ip administered 15 mins prior to formalin challenge; type: functional, organism-based; design: dose 3 mg/kg
# In short: as §1
# [8] = biological target: T1, Cannabinoid receptor 2; assay: Antagonist activity at human CB2 receptor expressed in CHO cells assessed as inhibition of forskolin-stimulated cAMP level by [35S]GTPgammaS binding assay; type: functional, cell-based
# In short: (§2)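 CHO cells stably carrying human CB2 (DMEM/F12 with 10% FBS and G418 400 μg/mL, 37 °C, 5% CO2); membranes scraped and pelleted. [35S]GTPγS 0.1 nM with GDP 30 μM, 50 μg membrane protein, in Tris/NaCl/BSA buffer with 5 mM MgCl2, 1 mM DTT and 1 mM EDTA; 60 min at 30 °C. Nonspecific binding with 30 μM GTPγS. Filtration, then scintillation counting.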
# [9] = biological target: T1, Cannabinoid receptor 2; assay: Antagonist activity at human CB2 receptor expressed in CHO cells assessed as inhibition of forskolin-stimulated cAMP level at < 100 uM by [35S]GTPgammaS binding assay; type: functional, cell-based
# [10] = biological target: T1, Cannabinoid receptor 2; assay: Antagonist activity at human CB2 receptor expressed in CHO cells assessed as inhibition of forskolin-stimulated cAMP level up to 20 uM by [35S]GTPgammaS binding assay; type: functional, cell-based
# In short: as §2
# [11] = biological target: CYP3A4 (Homo sapiens, UniProt P08684); assay: Inhibition of CYP3A4 after 1 hr assessed as residual activity; type: ADME; conditions: read-out: Activity
# CYP3A4, sequence (P08684 whole entry): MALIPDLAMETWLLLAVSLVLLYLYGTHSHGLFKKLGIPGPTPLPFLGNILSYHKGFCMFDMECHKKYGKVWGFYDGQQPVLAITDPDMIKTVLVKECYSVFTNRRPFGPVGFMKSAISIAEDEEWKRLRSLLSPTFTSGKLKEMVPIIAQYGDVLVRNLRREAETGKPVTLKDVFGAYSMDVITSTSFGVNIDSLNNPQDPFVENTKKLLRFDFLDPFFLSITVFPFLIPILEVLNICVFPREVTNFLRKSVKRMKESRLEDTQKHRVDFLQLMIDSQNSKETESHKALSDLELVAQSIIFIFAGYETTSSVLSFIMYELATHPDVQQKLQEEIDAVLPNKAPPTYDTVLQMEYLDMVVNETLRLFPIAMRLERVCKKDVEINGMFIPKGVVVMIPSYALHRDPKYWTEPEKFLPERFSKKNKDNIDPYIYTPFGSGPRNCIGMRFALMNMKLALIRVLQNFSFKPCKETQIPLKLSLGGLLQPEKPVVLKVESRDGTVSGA
# Cannabinoid receptor 1, sequence (P21554 whole entry): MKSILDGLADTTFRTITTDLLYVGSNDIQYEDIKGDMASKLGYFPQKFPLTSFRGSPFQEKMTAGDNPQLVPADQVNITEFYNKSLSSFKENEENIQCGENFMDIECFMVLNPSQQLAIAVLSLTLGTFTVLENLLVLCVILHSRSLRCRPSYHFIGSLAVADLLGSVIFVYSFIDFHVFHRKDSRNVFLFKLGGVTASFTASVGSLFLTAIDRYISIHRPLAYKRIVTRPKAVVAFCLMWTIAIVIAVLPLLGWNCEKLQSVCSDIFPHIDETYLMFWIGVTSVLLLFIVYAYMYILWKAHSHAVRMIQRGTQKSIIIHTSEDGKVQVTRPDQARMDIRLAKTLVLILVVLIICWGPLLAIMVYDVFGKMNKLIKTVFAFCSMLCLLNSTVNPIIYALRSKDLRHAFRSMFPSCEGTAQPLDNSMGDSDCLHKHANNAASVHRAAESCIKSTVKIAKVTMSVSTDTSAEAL
Compound,Ki [1] [nM],Ki [2] [nM],Selectivity Index [3],further results
CCCCCn1cc(C(=O)NC23CC4CC(CC(C4)C2)C3)c(=O)c2cc(-c3ccc(Cl)cc3)ccc21,> 10000,11,> 909,–
CCCCCn1cc(C(=O)NC23CC4CC(CC(C4)C2)C3)c(=O)c2cc(-c3c(C)noc3C)ccc21,> 10000,126,> 80,–
CCCCCn1cc(C(=O)NC23CC4CC(CC(C4)C2)C3)c(=O)c2cc(-c3ccc(OC)nc3)ccc21,> 10000,59.3,> 169,–
COc1ccc(C(=O)c2c(C)n(CCN3CCOCC3)c3cc(I)ccc23)cc1,–,–,–,Activity [4]: inactive
CCCCCn1cc(C(=O)N[C@H]2C(C)(C)[C@H]3CC[C@]2(C)C3)c(=O)c2cc(Br)ccc21,2.8,5,0.6,–
CCCCCn1cc(C(=O)NC23CC4CC(CC(C4)C2)C3)c(=O)c2cc(C3CCCCC3)ccc21,> 10000,7.3,> 1370,Activity [5]: inactive; Activity [6]: Active
CCCCCn1cc(C(=O)NC23CC4CC(CC(C4)C2)C3)c(=O)c2cc(-n3ccnc3)ccc21,> 10000,8,> 1250,–
CCCCCn1cc(C(=O)NC23CC4CC(CC(C4)C2)C3)c(=O)c2cc(-c3ccc(O)cc3)ccc21,> 10000,4.2,> 2380,Activity [5]: Active; Activity [6]: inactive
CCCCCn1cc(C(=O)NC23CC4CC(CC(C4)C2)C3)c(=O)c2cc(CC)ccc21,900,16.9,53,–
CCCCCn1cc(C(=O)NC23CC4CC(CC(C4)C2)C3)c(=O)c2cc(C3=CCCCC3)ccc21,> 10000,8.3,> 1200,–
CCCCCn1cc(C(=O)NC23CC4CC(CC(C4)C2)C3)c(=O)c2cc(/C=C/C(C)(C)C)ccc21,> 10000,71.6,> 140,–
CCCCCn1cc(C(=O)NC2CCCCC2)c(=O)c2cc(Br)ccc21,1700,900,2,–
C=CCn1cc(C(=O)NC23CC4CC(CC(C4)C2)C3)c(=O)c2cc(-c3ccco3)ccc21,> 10000,59,> 169,–
CCCCCn1cc(C(=O)NC23CC4CC(CC(C4)C2)C3)c(=O)c2cc(-c3ccc(F)cc3F)ccc21,> 10000,16,> 625,–
CCCCCn1cc(C(=O)NC23CC4CC(CC(C4)C2)C3)c(=O)c2cc(-c3cnn(CC(C)C)c3)ccc21,246,51,5,–
CCCCCn1cc(C(=O)NC23CC4CC(CC(C4)C2)C3)c(=O)c2cc(-c3ccc(Cl)s3)ccc21,> 10000,44.8,> 223,–
CCCCCn1cc(C(=O)NC23CC4CC(CC(C4)C2)C3)c(=O)c2cc(-c3cccs3)ccc21,> 10000,2.3,> 4350,–
CCCCCn1cc(C(=O)NN2CCCCC2)c(=O)c2cc(Br)ccc21,1900,400,5,–

Compound,Ki [1] [nM],Ki [2] [nM],Selectivity Index [3],further results
CCCCCn1cc(C(=O)NC23CC4CC(CC(C4)C2)C3)c(=O)c2cc(-c3ccc(-c4ccccc4)cc3)ccc21,> 10000,181,> 55,–
CCCCCn1cc(C(=O)NC23CC4CC(CC(C4)C2)C3)c(=O)c2cc(-n3cccc3)ccc21,29.7,0.7,42,–
CCCCCn1cc(C(=O)NC23CC4CC(CC(C4)C2)C3)c(=O)c2cc(CCc3ccccc3)ccc21,> 10000,56.6,> 177,Activity [7]: inactive
CCCCCn1cc(C(=O)NC23CC4CC(CC(C4)C2)C3)c(=O)c2cc(-c3ccco3)ccc21,> 10000,0.7,> 14300,Activity [8]: Active; Activity [5]: Active; Emax [9]: 13.9%; Activity [10]: inactive; activity at 1 h [11]: 4%
C#Cc1ccc2c(c1)c(=O)c(C(=O)NC13CC4CC(CC(C4)C1)C3)cn2CCCCC,> 10000,8.8,> 1140,–
CCCCCn1cc(C(=O)NC23CC4CC(CC(C4)C2)C3)c(=O)c2cc(Cc3ccc(Cl)cc3Cl)ccc21,> 10000,3880,> 3,–
CCCCCn1cc(C(=O)NC23CC4CC(CC(C4)C2)C3)c(=O)c2cc(C#Cc3ccccc3)ccc21,> 10000,343,> 29,–
CCCCCn1cc(C(=O)NC23CC4CC(CC(C4)C2)C3)c(=O)c2cc(I)ccc21,2080,20.6,101,–
CCCCCn1cc(C(=O)NC23CC4CC(CC(C4)C2)C3)c(=O)c2cc(S(=O)(=O)c3ccccc3)ccc21,> 10000,65.9,> 152,–
CCCCCn1cc(C(=O)NC23CC4CC(CC(C4)C2)C3)c(=O)c2cc(-c3cc(C)c(OC)c(C)c3)ccc21,510,21.5,24,–
C=CCCn1cc(C(=O)NC23CC4CC(CC(C4)C2)C3)c(=O)c2cc(-c3ccco3)ccc21,> 10000,4.4,> 2270,–
CCCCCn1cc(C(=O)NC23CC4CC(CC(C4)C2)C3)c(=O)c2cc([S+]([O-])c3ccccc3)ccc21 (centres undefined),460,73.2,6,–
CCCCCn1cc(C(=O)NC23CC4CC(CC(C4)C2)C3)c(=O)c2cc(-c3ccc(C#N)cc3)ccc21,> 10000,41.9,> 239,Activity [5]: Active
CCCCCn1cc(C(=O)NC23CC4CC(CC(C4)C2)C3)c(=O)c2cc(-c3ccc4cc(OC)ccc4c3)ccc21,360,52.6,7,–
CCCCCn1cc(C(=O)N[C@H]2C(C)(C)[C@H]3CC[C@]2(C)C3)c(=O)c2cc(-c3ccco3)ccc21,480,2.4,200,–
C#CCn1cc(C(=O)NC23CC4CC(CC(C4)C2)C3)c(=O)c2cc(Br)ccc21,3210,49.8,64,–
CCCCCn1cc(C(=O)NC23CC4CC(CC(C4)C2)C3)c(=O)c2cc(/C=C/c3ccccc3)ccc21,> 10000,65.4,> 153,–
